Measurements from ChEMBL document CHEMBL1128574, “Glycosylated peptide hormones: pharmacological properties and conformational studies of analogues of [1-desamino,8-D-arginine]vasopressin” (J Med Chem, 1995).
Bridge positions count the residues as written; N and C are the ends. Square brackets hold non-standard residues; d marks the D form. Peptide text beside a SMILES is read from it. * marks the point of attachment. X2 = CC(=O)OC[C@@H]1O[C@@H](*)[C@@H](OC(C)=O)[C@@H](OC(C)=O)[C@H]1OC(C)=O; X1 = OC[C@@H]1O[C@@H](*)[C@@H](O)[C@@H](O)[C@H]1O; Mpa = O=C(O)CCS

How the values were obtained:
[1] = Bioavailability in rat administered i.d.; format: ADME, organism-based; settings: in vivo
Procedure, shortened: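 Computed as (AUCii/doseii)/(AUCiv/doseiv). Anaesthetized male Sprague-Dawley rats received 100 μg intraintestinally into a cannulated jejunal segment or 1.0 μg iv via jugular vein, both in 0.9% NaCl. Plasma levels by RIA; AUC by trapezoidal rule.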

Rattus norvegicus [2] = assay: Area under the curve administered intraintestinal in rats.; format: ADME, organism-based; settings: in vivo, other
Procedure, shortened: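 Anaesthetized (Inactin) male Sprague-Dawley rats, 250–300 g, kept at 37 °C. 100 μg peptide in 1 mL 0.9% NaCl given into a cannulated, rinsed 15 cm small-intestine segment starting 10 cm distal to pylorus, after 30 min recovery. Carotid blood sampled, EDTA plasma assayed by RIA (antibody ADA 6). AUC by trapezoidal rule; mean ± SEM of n rats.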

Rattus norvegicus [3] = assay: Area under the curve administered intravenously in rats.; format: ADME, organism-based; settings: in vivo, iv
Procedure, shortened: (§1)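 Anaesthetized (Inactin) male Sprague-Dawley rats, 250–300 g. 1.0 μg peptide in 0.2 mL sterile 0.9% NaCl injected into a catheterized jugular vein. Carotid blood samples (0.2 mL) taken as EDTA plasma and quantified by RIA (ADA 6 antibody, [125I]Tyr2-DDAVP tracer). Half-life and trapezoidal AUC given as mean ± SEM of n rats.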

[4] = Cmax value administered intraintestinal in rats.; format: ADME, organism-based; settings: rat, in vivo
Procedure, shortened: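 Anaesthetized (Inactin) male Sprague-Dawley rats, 250–300 g, 37 °C. 100 μg peptide in 1 mL 0.9% NaCl given into a cannulated 15 cm intestinal segment. Plasma peptide measured by RIA at set time points; the maximal plasma concentration is reported as mean ± SEM of n rats.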

[5] = Degradation in vitro by alpha-chymotrypsin.; format: ADME
Procedure, shortened: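 Peptide (1 mM final) incubated with α-chymotrypsin (1 mg/mL final) at 37 °C in 25 mM Tris, 65 mM NaCl, 2.5 mM CaCl2, pH 7.8. Reaction stopped with ice-cold TCA and centrifuged. Remaining peptide measured over time by RP-HPLC against an enzyme-free reference, giving the half-life.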

[6] = Degradation in vitro by rat intestinal juice.; format: ADME, organism-based
Procedure, shortened: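 Rat intestinal juice was a 0.9% NaCl rinse of a 10 cm small-intestine segment, centrifuged at 10000g and stored at −20 °C. Incubation matched the chymotrypsin assay (1 mM peptide, 37 °C, pH 7.8) except for 165 mM Tris. Juice amount was set to degrade DDAVP at 2%/min. Time course by RP-HPLC.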

[7] = Half life administered intravenously in rats.; format: ADME, organism-based; settings: rat, in vivo, iv; procedure, shortened: as §1
[8] = Relative transport rate as the ratio of transport rate to that of PEG 1000.; format: ADME
Procedure, shortened: (§2)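 Rat small-intestine pieces, about 35 cm distal to pylorus and free of Peyer's patches, mounted in a modified Ussing chamber (1.47 cm2) at 37 °C in oxygenated Krebs-Ringer, pH 7.4. Peptide, [3H]PEG 1000 and [14C]PEG 4000 added apically. Basolateral samples taken every 15 min and assayed by RIA or scintillation counting. Papp = (dQ/dt)/(A·C0), expressed relative to each PEG.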

[9] = Relative transport rate as the ratio of transport rate to that of PEG 4000.; format: ADME; procedure, shortened: as §2
[10] = biological target: T1, Vasopressin receptor (Rattus norvegicus) (UniProt P48974+P30560+Q00788); assay: Percent inhibition of vasopressin receptor agonistic activity in vivo in rats; format: functional, organism-based; settings: concentration not given here
Procedure, shortened: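 Overnight-hydrated male Sprague-Dawley rats. Peptide injected 1 min before a fixed vasopressin dose, set per rat to give similar antidiuretic responses. Inhibition was read at a 330-fold molar excess over vasopressin as percent inhibition of the antidiuretic effect. Mean of two experiments.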

[11] = biological target: T1, Vasopressin receptor (Rattus norvegicus); assay: Compound was tested in vitro for its ability to displace radioligand [3H]vasopressin from the vasopressin receptor in rat renal medullary membrane in absence of V1-antagonist; format: functional, cell membranes; settings: Renal medulla
Procedure, shortened: (§3)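 Rat renal medullary membranes (250 μg protein) incubated for 120 min at room temperature with 1 nM [3H]vasopressin and increasing peptide concentrations, with or without 10 nM of the V1 antagonist [Phenylac1,D-Tyr(Me)2,Arg6,8,Lys-NH2 9]vasopressin. Membranes were pelleted and washed, and bound label was counted by liquid scintillation.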

[12] = biological target: T1, Vasopressin receptor (Rattus norvegicus); assay: Compound was tested in vitro for its ability to displace radioligand [3H]vasopressin from the vasopressin receptor in rat renal medullary membrane in presence of V1-antagonist; format: functional, cell membranes; settings: Renal medulla; procedure, shortened: as §3
[13] = biological target: T1, Vasopressin receptor (Rattus norvegicus)

Row | bioavailability [1] | AUC (Rattus norvegicus [2]) | AUC (Rattus norvegicus [3]) | Cmax [4] | half-life [5] | half-life [6] | half-life [7] | Ratio [8] | Ratio [9] | inhibition [10] | Displacement [11] | Displacement [12] | Antidiuretic activity [13] | Structure (SMILES)
1 | 0.5% | 2.35 ng·h/mL | 4.63 ng·h/mL | 1.4 ng/mL | 37 min | 280 min | 32 min | 0.62 | 1.66 |  |  |  |  | NC(=O)CNC(=O)[C@@H](CCCN=C(N)N)NC(=O)[C@@H]1CCCN1C(=O)[C@@H]1CSSCCC(=O)N[C@H](Cc2ccc(O)cc2)C(=O)N[C@@H](Cc2ccccc2)C(=O)N[C@@H](CO)C(=O)N[C@@H](CC(N)=O)C(=O)N1
2 | 0.1% | 0.867 ng·h/mL | 7.65 ng·h/mL | 0.8 ng/mL | 13 min | 20 min | 39 min | 0.57 | 1.57 |  |  |  |  | NC(=O)CC[C@@H]1NC(=O)[C@H](Cc2ccccc2)NC(=O)[C@H](Cc2ccc(O)cc2)NC(=O)CCSSC[C@@H](C(=O)N2CCC[C@H]2C(=O)N[C@H](CCCN=C(N)N)C(=O)NCC(N)=O)NC(=O)[C@H](CC(N)=O)NC1=O [DESMOPRESSIN]
3 |  |  |  |  |  |  |  |  |  |  |  |  | 810 IU µM-1 | NC(=O)CNC(=O)[C@H](CCCN=C(N)N)NC(=O)[C@@H]1CCCN1C(=O)[C@@H]1CSSCCC(=O)N[C@H](Cc2ccc(O)cc2)C(=O)N[C@@H](Cc2ccccc2)C(=O)N[C@@H](CO)C(=O)N[C@@H](CC(N)=O)C(=O)N1

Continued, molecule first:

Row | Structure (SMILES) | bioavailability [1] | AUC (Rattus norvegicus [2]) | AUC (Rattus norvegicus [3]) | Cmax [4] | half-life [5] | half-life [6] | half-life [7] | Ratio [8] | Ratio [9] | inhibition [10] | Displacement [11] | Displacement [12] | Antidiuretic activity [13]
4 | CC(=O)OC[C@@H]1O[C@@H](OC[C@@H]2NC(=O)[C@H](Cc3ccccc3)NC(=O)[C@H](Cc3ccc(O)cc3)NC(=O)CCSSC[C@@H](C(=O)N3CCC[C@H]3C(=O)N[C@@H](CCCN=C(N)N)C(=O)NCC(N)=O)NC(=O)[C@H](CC(N)=O)NC2=O)[C@@H](OC(C)=O)[C@@H](OC(C)=O)[C@H]1OC(C)=O ([Mpa]YFS(X2)NCPRG-NH2; disulfide 1-6) | 2.1% | 10.3 ng·h/mL | 4.97 ng·h/mL | 3.6 ng/mL | 180 min | 230 min | 35 min | 1.09 | 2.83 | 3% | 45% | 45% | 0.31 IU µM-1
5 | NC(=O)CNC(=O)[C@H](CCCN=C(N)N)NC(=O)[C@@H]1CCCN1C(=O)[C@@H]1CSSCCC(=O)N[C@@H](Cc2ccc(O)cc2)C(=O)N[C@@H](Cc2ccccc2)C(=O)N[C@@H](CO[C@@H]2O[C@@H](CO)[C@H](O)[C@H](O)[C@@H]2O)C(=O)N[C@@H](CC(N)=O)C(=O)N1 ([Mpa]YFS(X1)NCPRG-NH2; disulfide 1-6) | 1.6% | 5.75 ng·h/mL | 3.52 ng·h/mL | 2.5 ng/mL | 37 min | 320 min | 20 min | 0.96 | 2.56 | 4% | 55% | 55% | 0.06 IU µM-1
